Several values for one entry are separate records, joined by “and”; a condition that tells them apart may be missing. Identical values can stand only once.
System: U2OS
Assay: Multiplex assay against U2OS
Format: toxicity, cell-based
Conditions: human
How it was run: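 With compound added, live cells were imaged on a CQ1 microscope at 37°C and 5% CO2; staining with Hoechst33342, BioTracker Green Microtubule Cytoskeleton Dye, MitoTracker Red and Annexin V Alexa Fluor 680 had been done at seeding. The CellPathfinder machine-learning gating scheme split cells into Hoechst high-intensity objects or normal cells, normal cells into healthy, pyknosed or fragmented nuclei, and pyknosed cells into mitotic or apoptotic. The tubulin, mitochondrial-mass and membrane-permeability phenotypes are per cents of healthy-nucleus cells.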

[1] = 12 h, 1 µM, compound concentration 1 uM, replicate 1
[2] = 12 h, 1 µM, compound concentration 1 uM, replicate 2
[3] = 12 h, 10 µM, compound concentration 10 uM, replicate 1
[4] = 12 h, 10 µM, compound concentration 10 uM, replicate 2
[5] = 24 h, 1 µM, compound concentration 1 uM, replicate 1
[6] = 24 h, 1 µM, compound concentration 1 uM, replicate 2
[7] = 24 h, 10 µM, compound concentration 10 uM, replicate 1
[8] = 24 h, 10 µM, compound concentration 10 uM, replicate 2
[9] = 48 h, 10 µM, compound concentration 10 uM, replicate 1
[10] = 48 h, 10 µM, compound concentration 10 uM, replicate 2

For `CC(C)Oc1ccc(C(=O)N[C@H](CNC(=O)CN(C)C)Cc2ccc(-c3cn4cccc([C@H](C)O)c4n3)cc2)cc1Cl` [GSK-923295A], the “Population Apoptotic (%)” value [1] was 27%, the “Population Fragmented Nuclei (%)” value [1] was 9% and the “Population Healthy Nuclei (%)” value [1] was 75%. The “Population Hoechst High Intensity Objects (%)” value [1] was 1%, the “Population Membrane Permeable-Phenotype (%)” value [1] was 33% and the “Population Mitochondria Different-Phenotype (%)” value [1] was 23%. The “Population Mitotic Cells (%)” value [1] was 72%, the “Population Normal (%)” value [1] was 98% and the “Population Pyknosed Nuclei (%)” value [1] was 15%. The “Population Tubulin-Different-Phenotype (%)” value [1] was 14%, the “Total Cell Count” value [1] was 253 and the “Population Apoptotic (%)” value [2] was 21%. For the same compound, the “Population Fragmented Nuclei (%)” value [2] was 11%, the “Population Healthy Nuclei (%)” value [2] was 66% and the “Population Hoechst High Intensity Objects (%)” value [2] was 11%. The “Population Membrane Permeable-Phenotype (%)” value [2] was 29%, the “Population Mitotic Cells (%)” value [2] was 78% and the “Population Normal (%)” value [2] was 88%. For the same compound, the “Population Pyknosed Nuclei (%)” value [2] was 22%, the “Population Tubulin-Different-Phenotype (%)” value [2] was 19% and the “Total Cell Count” value [2] was 153. The “Population Apoptotic (%)” value [3] was 48% and 53%, the “Population Fragmented Nuclei (%)” value [3] was 9% and 14% and the “Population Healthy Nuclei (%)” value [3] was 75% and 62%. The “Population Hoechst High Intensity Objects (%)” value [3] was 3% and 11%, the “Population Membrane Permeable-Phenotype (%)” value [3] was 31% and 19% and the “Population Mitochondria Different-Phenotype (%)” value [3] was 37% and 93%. For the same compound, the “Population Mitotic Cells (%)” value [3] was 51% and 46%, the “Population Normal (%)” value [3] was 96% and 88% and the “Population Pyknosed Nuclei (%)” value [3] was 15% and 23%. The “Population Tubulin-Different-Phenotype (%)” value [3] was 98% and 97%, the “Total Cell Count” value [3] was 146 and 119 and the “Population Apoptotic (%)” value [4] was 30% and 33%. The “Population Fragmented Nuclei (%)” value [4] was 32%, the “Population Healthy Nuclei (%)” value [4] was 73% and 51% and the “Population Hoechst High Intensity Objects (%)” value [4] was 2%. For the same compound, the “Population Membrane Permeable-Phenotype (%)” value [4] was 30% and 56%, the “Population Mitochondria Different-Phenotype (%)” value [4] was 89% and 67% and the “Population Mitotic Cells (%)” value [4] was 69% and 66%. The “Population Normal (%)” value [4] was 97%, the “Population Pyknosed Nuclei (%)” value [4] was 17% and 16% and the “Population Tubulin-Different-Phenotype (%)” value [4] was 100%. For the same compound, the “Total Cell Count” value [4] was 76 and 116, the “Population Apoptotic (%)” value [5] was 24% and the “Population Fragmented Nuclei (%)” value [5] was 18%. For the same compound, the “Population Healthy Nuclei (%)” value [5] was 61%, the “Population Hoechst High Intensity Objects (%)” value [5] was 2% and the “Population Membrane Permeable-Phenotype (%)” value [5] was 28%. For the same compound, the “Population Mitochondria Different-Phenotype (%)” value [5] was 19%, the “Population Mitotic Cells (%)” value [5] was 75% and the “Population Normal (%)” value [5] was 97%. The “Population Pyknosed Nuclei (%)” value [5] was 19%, the “Population Tubulin-Different-Phenotype (%)” value [5] was 13% and the “Total Cell Count” value [5] was 249. The “Population Apoptotic (%)” value [6] was 29%, the “Population Fragmented Nuclei (%)” value [6] was 13% and the “Population Healthy Nuclei (%)” value [6] was 72%. For the same compound, the “Population Hoechst High Intensity Objects (%)” value [6] was 10%, the “Population Membrane Permeable-Phenotype (%)” value [6] was 19% and the “Population Mitochondria Different-Phenotype (%)” value [6] was 22%. The “Population Mitotic Cells (%)” value [6] was 70%, the “Population Normal (%)” value [6] was 89% and the “Population Pyknosed Nuclei (%)” value [6] was 14%. For the same compound, the “Population Tubulin-Different-Phenotype (%)” value [6] was 15%, the “Total Cell Count” value [6] was 136 and the “Population Apoptotic (%)” value [7] was 78% and 72%. The “Population Fragmented Nuclei (%)” value [7] was 12% and 17%, the “Population Healthy Nuclei (%)” value [7] was 56% and 61% and the “Population Hoechst High Intensity Objects (%)” value [7] was 4% and 9%. The “Population Membrane Permeable-Phenotype (%)” value [7] was 45% and 40%, the “Population Mitochondria Different-Phenotype (%)” value [7] was 66% and 88% and the “Population Mitotic Cells (%)” value [7] was 21% and 27%. For the same compound, the “Population Normal (%)” value [7] was 95% and 90%, the “Population Pyknosed Nuclei (%)” value [7] was 31% and 20% and the “Population Tubulin-Different-Phenotype (%)” value [7] was 97%. For the same compound, the “Total Cell Count” value [7] was 171 and 128, the “Population Apoptotic (%)” value [8] was 60% and 35% and the “Population Fragmented Nuclei (%)” value [8] was 33% and 11%. The “Population Healthy Nuclei (%)” value [8] was 33% and 64%, the “Population Hoechst High Intensity Objects (%)” value [8] was 6% and 2% and the “Population Membrane Permeable-Phenotype (%)” value [8] was 64% and 53%. For the same compound, the “Population Mitochondria Different-Phenotype (%)” value [8] was 75% and 96%, the “Population Mitotic Cells (%)” value [8] was 39% and 65% and the “Population Normal (%)” value [8] was 93% and 97%. The “Population Pyknosed Nuclei (%)” value [8] was 33% and 24%, the “Population Tubulin-Different-Phenotype (%)” value [8] was 100% and the “Total Cell Count” value [8] was 133 and 72. The “Population Apoptotic (%)” value [9] was 66%, the “Population Fragmented Nuclei (%)” value [9] was 18% and the “Population Healthy Nuclei (%)” value [9] was 41%. The “Population Hoechst High Intensity Objects (%)” value [9] was 10%, the “Population Membrane Permeable-Phenotype (%)” value [9] was 49% and the “Population Mitochondria Different-Phenotype (%)” value [9] was 85%. For the same compound, the “Population Mitotic Cells (%)” value [9] was 33%, the “Population Normal (%)” value [9] was 89% and the “Population Pyknosed Nuclei (%)” value [9] was 40%. For the same compound, the “Population Tubulin-Different-Phenotype (%)” value [9] was 97%, the “Total Cell Count” value [9] was 133 and the “Population Apoptotic (%)” value [10] was 73%. The “Population Fragmented Nuclei (%)” value [10] was 9%, the “Population Healthy Nuclei (%)” value [10] was 43% and the “Population Hoechst High Intensity Objects (%)” value [10] was 7%. The “Population Membrane Permeable-Phenotype (%)” value [10] was 81%, the “Population Mitochondria Different-Phenotype (%)” value [10] was 96% and the “Population Mitotic Cells (%)” value [10] was 26%. The “Population Normal (%)” value [10] was 92%, the “Population Pyknosed Nuclei (%)” value [10] was 46% and the “Population Tubulin-Different-Phenotype (%)” value [10] was 100%. For the same compound, the “Total Cell Count” value [10] was 86.
